Assay results published in ChEMBL document CHEMBL1134511, “Development of potent non-carbohydrate imidazole-based small molecule selectin inhibitors with antiinflammatory activity” (J Med Chem, 2001).

Assays:
P-selectin [1] = biological target: T1, P-selectin (Homo sapiens, UniProt P16109); assay: Inhibitory activity against P-selectin using ELISA-based assay
T1 sequence (P16109 whole entry): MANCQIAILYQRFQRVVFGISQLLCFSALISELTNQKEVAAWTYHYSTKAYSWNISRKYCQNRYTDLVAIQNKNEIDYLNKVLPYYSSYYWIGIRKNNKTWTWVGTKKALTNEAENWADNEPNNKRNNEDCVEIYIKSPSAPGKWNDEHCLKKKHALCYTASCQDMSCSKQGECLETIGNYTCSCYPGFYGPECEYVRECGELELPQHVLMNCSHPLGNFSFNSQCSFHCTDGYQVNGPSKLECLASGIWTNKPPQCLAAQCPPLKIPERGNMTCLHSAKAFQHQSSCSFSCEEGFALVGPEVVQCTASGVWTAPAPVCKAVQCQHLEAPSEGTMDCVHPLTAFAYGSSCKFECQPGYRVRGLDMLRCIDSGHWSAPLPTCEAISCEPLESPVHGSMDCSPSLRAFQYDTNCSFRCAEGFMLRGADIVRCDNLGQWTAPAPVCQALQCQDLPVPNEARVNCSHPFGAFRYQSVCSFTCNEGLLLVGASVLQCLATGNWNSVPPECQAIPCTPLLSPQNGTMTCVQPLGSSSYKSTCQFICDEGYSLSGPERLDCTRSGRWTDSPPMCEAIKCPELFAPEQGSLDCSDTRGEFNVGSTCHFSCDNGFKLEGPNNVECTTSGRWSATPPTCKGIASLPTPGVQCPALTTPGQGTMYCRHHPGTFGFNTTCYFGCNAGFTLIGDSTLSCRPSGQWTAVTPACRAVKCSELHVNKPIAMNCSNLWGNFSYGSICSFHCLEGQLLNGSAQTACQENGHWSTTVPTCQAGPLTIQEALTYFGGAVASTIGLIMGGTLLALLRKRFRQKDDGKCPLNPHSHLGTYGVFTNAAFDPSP
Summary of the method: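 P-selectin–IgG chimera precomplexed with biotinylated goat F(ab')2 anti-human IgG and streptavidin–alkaline phosphatase, preincubated with compound 30 min RT in 50 mM imidazole pH 7.2, 1% BSA, 1 mM CaCl2. Mix added to sialyl Lewis^x pentaceramide-coated (40-100 pmol/well), BSA-blocked wells, 45 min 37 °C. p-Nitrophenyl phosphate read at 405 nm; chimera-free background subtracted; duplicate/triplicate; IC50 from % inhibition.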

P-selectin [2] = biological target: T1, P-selectin; assay: Inhibitory activity against P-selectin using cell-selectin protein assay
E-selectin = biological target: T2, E-selectin (Homo sapiens, UniProt P16581); assay: Inhibitory activity against Selectin E using cell-cell assay; Not active; type: functional
T2 sequence (P16581 whole entry): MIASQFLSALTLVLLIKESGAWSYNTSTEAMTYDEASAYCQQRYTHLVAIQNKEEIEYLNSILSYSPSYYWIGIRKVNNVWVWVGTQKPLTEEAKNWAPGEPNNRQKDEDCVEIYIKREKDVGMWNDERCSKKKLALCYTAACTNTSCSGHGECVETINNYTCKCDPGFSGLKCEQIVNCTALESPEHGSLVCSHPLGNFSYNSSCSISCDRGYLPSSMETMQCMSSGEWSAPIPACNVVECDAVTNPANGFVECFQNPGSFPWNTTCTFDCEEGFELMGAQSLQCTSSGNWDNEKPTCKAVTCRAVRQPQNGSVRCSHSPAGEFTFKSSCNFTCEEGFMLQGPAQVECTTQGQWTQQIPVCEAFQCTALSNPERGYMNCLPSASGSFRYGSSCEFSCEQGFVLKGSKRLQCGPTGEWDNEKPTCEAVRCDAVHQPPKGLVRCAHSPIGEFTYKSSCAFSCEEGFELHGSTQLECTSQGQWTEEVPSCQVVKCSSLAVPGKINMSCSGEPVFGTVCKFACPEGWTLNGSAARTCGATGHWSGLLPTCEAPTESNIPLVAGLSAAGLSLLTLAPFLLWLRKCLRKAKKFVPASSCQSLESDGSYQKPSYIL
Summary of the method: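 HUVEC monolayers (≤4-5 passages, gelatin-coated wells) activated on assay day with 10 ng/mL IL-1β as native E-selectin source. Compounds at 2× in cold RPMI preincubated 20 min 4 °C in triplicate; BCECF-AM-labelled HL60 cells (2 × 10⁶ cells/mL) added, 30 min 4 °C. Unbound cells washed off, bound cells read by fluorescence; IC50 by Probit analysis.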

P-selectin [3] = biological target: T1, P-selectin; assay: Inhibitory activity against P-selectin using cell-cell assay; Not active; type: functional
Summary of the method: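 CHO cells stably transfected with human P-selectin, plated the day before, used as monolayers. Compounds added at 2× in cold RPMI, 20 min 4 °C; BCECF-AM-labelled HL60 cells (2 × 10⁶ cells/mL) then adhered 30 min at 4 °C. Unbound cells washed off, bound cells read by fluorescence; triplicates; IC50 by Probit analysis.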

Structure (SMILES)	IC50 (P-selectin [1]) [µM]	IC50 (P-selectin [2]) [µM]	IC50 (E-selectin)	IC50 (P-selectin [3])
CCCCCCCCCCCCNC(=O)/C=C/c1ccc(-c2[nH]c(-c3ccc(-c4cc(C(=O)O)on4)cc3)nc2-c2ccc(/C=C/C(=O)O)cc2)cc1	3	290	Not Active	–
CCCCCCCCCCCCCCCCNC(=O)/C=C/c1ccc(-c2[nH]c(-c3ccc(-c4cc(C(=O)O)on4)cc3)nc2-c2ccc(/C=C/C(=O)O)cc2)cc1	0.13	2.7	–	–
O=C(/C=C/c1ccc(-c2nc(-c3ccc(N4CCCC4)cc3)[nH]c2-c2ccc(C3=NOC(C(=O)O)C3)cc2)cc1)NCCCc1ccccc1 (stereo not given)	34	50	–	Not Active
O=C(O)/C=C/c1ccc(-c2nc(-c3ccc(/C=C/C(=O)NCCCc4ccccc4)cc3)c(-c3ccc(C4=NOC(C(=O)O)C4)cc3)[nH]2)cc1 (stereo not given)	100	21	–	–

The next lines start with the values.

IC50 (P-selectin [1]) [µM]	IC50 (P-selectin [2]) [µM]	IC50 (E-selectin)	IC50 (P-selectin [3])	Structure (SMILES)
16	44	–	–	CCCCCCCc1ccc(NC(=O)/C=C/c2ccc(-c3[nH]cnc3-c3ccc(/C=C/C(=O)O)cc3)cc2)cc1
> 1	–	–	–	CC(=O)N[C@H]1[C@H]([C@H](O)[C@H](O)CO)O[C@@](O[C@H]2[C@@H](O)[C@@H](CO)O[C@@H](O[C@@H]([C@H](O[C@@H]3O[C@@H](C)[C@@H](O)[C@@H](O)[C@@H]3O)[C@H](C=O)NC(C)=O)[C@H](O)CO)[C@@H]2O)(C(=O)O)C[C@@H]1O [SIALYL LEWIS X]
17	40	–	–	CCCCCCCCCCCCCCCCNC(=O)/C=C/c1ccc(-c2[nH]cnc2-c2ccc(/C=C/C(=O)O)cc2)cc1
–	21	Not Active	Not Active	CCCCCCN(CCCCCC)C(=O)/C=C/c1ccc(-c2[nH]cnc2-c2ccc(/C=C/C(=O)O)cc2)cc1
0.29	9	–	–	CCCCCCCCCCCCCCCCNC(=O)/C=C/c1ccc(-c2[nH]c(-c3ccc(C4=NOC(C(=O)O)C4)cc3)nc2-c2ccc(/C=C/C(=O)O)cc2)cc1 (stereo not given)
